Laboratory results: ChEMBL document CHEMBL4270638, “Sulfonyl-containing phenyl-pyrrolyl pentane analogues: Novel non-secosteroidal vitamin D receptor modulators with favorable physicochemical properties, pharmacokinetic properties and anti-tumor activity” (Eur J Med Chem, 2018)
In brackets after ≈: the same amount, converted by molar mass.

Legend:
BXPC-3 = experiment: Antiproliferative activity against human BxPC3 cells after 24 hrs by MTT assay; type: functional, cell-based; conditions: BXPC-3, 24 h
MCF7 [1] = experiment: Antiproliferative activity against human MCF7 cells after 24 hrs by MTT assay; type: functional, cell-based; conditions: MCF7, 24 h
PC-3 = experiment: Antiproliferative activity against human PC3 cells after 24 hrs by MTT assay; type: functional, cell-based; conditions: PC-3, 24 h
[2] = Solubility of the compound in water at pH 7.4 by HPLC method; type: physicochemical
Summary of the method: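 Aqueous solubility measured at pH 7.4, with samples quantified by HPLC.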

[3] = Half life in rat liver microsomes in presence of NADPH by HPLC method; type: ADME, microsome
Summary of the method: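 Compounds incubated with rat liver microsomes plus NADPH. Remaining compound quantified by HPLC at 0, 5, 10, 20, 30, 45, 60 and 90 min, and half-life calculated.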

MCF7 [4] = experiment: Cell cycle arrest in human MCF7 cells expressing scrambled siRNA assessed as accumulation at G0/G1 phase at 1 uM after 24 hrs by propidium iodide staining based flow cytometry (reference value: 49.28%); type: functional
MCF7 [5] = experiment: Cell cycle arrest in human MCF7 cells expressing scrambled siRNA assessed as accumulation at G2/M phase at 1 uM after 24 hrs by propidium iodide staining based flow cytometry (reference value: 19.6%); type: functional
MCF7 [6] = experiment: Cell cycle arrest in human MCF7 cells expressing scrambled siRNA assessed as accumulation at S phase at 1 uM after 24 hrs by propidium iodide staining based flow cytometry (reference value: 29.79%); type: functional
MCF7 [7] = experiment: Cell cycle arrest in human MCF7 cells expressing VDR siRNA assessed as accumulation at G0/G1 phase at 1 uM after 24 hrs by propidium iodide staining based flow cytometry (reference value: 49.17%); type: functional
MCF7 [8] = experiment: Cell cycle arrest in human MCF7 cells expressing VDR siRNA assessed as accumulation at G2/M phase at 1 uM after 24 hrs by propidium iodide staining based flow cytometry (reference value: 17.57%); type: functional
MCF7 [9] = experiment: Cell cycle arrest in human MCF7 cells expressing VDR siRNA assessed as accumulation at S phase at 1 uM after 24 hrs by propidium iodide staining based flow cytometry (reference value: 32%); type: functional
MCF7 [10] = experiment: Induction of apoptosis in human MCF7 cells expressing scrambled siRNA assessed as live cells at 1 uM after 24 hrs by Annexin-V-FITC/propidium iodide staining based flow cytometry (reference value: 97.93%); type: functional
MCF7 [11] = experiment: Induction of apoptosis in human MCF7 cells expressing scrambled siRNA assessed as early apoptotic cells at 1 uM after 24 hrs by Annexin-V-FITC/propidium iodide staining based flow cytometry (reference value: 0.93%); type: functional
MCF7 [12] = experiment: Induction of apoptosis in human MCF7 cells expressing scrambled siRNA assessed as late apoptotic cells at 1 uM after 24 hrs by Annexin-V-FITC/propidium iodide staining based flow cytometry (reference value: 0.98%); type: functional
MCF7 [13] = experiment: Induction of apoptosis in human MCF7 cells expressing scrambled siRNA assessed as necrotic cells at 1 uM after 24 hrs by Annexin-V-FITC/propidium iodide staining based flow cytometry (reference value: 0.16%); type: functional
MCF7 [14] = experiment: Induction of apoptosis in human MCF7 cells expressing VDR siRNA assessed as live cells at 1 uM after 24 hrs by Annexin-V-FITC/propidium iodide staining based flow cytometry (reference value: 98.35%); type: functional
MCF7 [15] = experiment: Induction of apoptosis in human MCF7 cells expressing VDR siRNA assessed as early apoptotic cells at 1 uM after 24 hrs by Annexin-V-FITC/propidium iodide staining based flow cytometry (reference value: 0.49%); type: functional
MCF7 [16] = experiment: Induction of apoptosis in human MCF7 cells expressing VDR siRNA assessed as late apoptotic cells at 1 uM after 24 hrs by Annexin-V-FITC/propidium iodide staining based flow cytometry (reference value: 1.01%); type: functional
MCF7 [17] = experiment: Induction of apoptosis in human MCF7 cells expressing VDR siRNA assessed as necrotic cells at 1 uM after 24 hrs by Annexin-V-FITC/propidium iodide staining based flow cytometry (reference value: 0.15%); type: functional

IC50 (BXPC-3)	IC50 (MCF7 [1])	IC50 (PC-3)	Compound	also measured
15.9 µM	28.5 µM	12.1 µM	CCn1c(C(=O)N[C@H](CO)CCO)ccc1C(CC)(CC)c1ccc(OCS(=O)(=O)c2ccccc2)c(C)c1	
7.72 µM	25.5 µM	7.3 µM	CCn1c(C(=O)N[C@H](CO)C(C)C)ccc1C(CC)(CC)c1ccc(OCS(=O)(=O)c2ccccc2)c(C)c1	solubility [2]: 27.8 µg/mL (≈ 50.1 µM); half-life [3]: 46.3 min
> 50 µM	> 50 µM	> 50 µM	CCn1c(C(=O)N[C@H](CC(=O)O)C(=O)O)ccc1C(CC)(CC)c1ccc(OCS(=O)(=O)c2ccccc2)c(C)c1	
6.43 µM	6.47 µM	6.89 µM	CCn1c(C(=O)NCCN)ccc1C(CC)(CC)c1ccc(OCS(=O)(=O)c2ccccc2)c(C)c1	solubility [2]: 65 µg/mL (≈ 127 µM); half-life [3]: 34.9 min
30.4 µM	16.3 µM	36.6 µM	CCN(CC)CCNC(=O)c1cc(C(CC)(CC)c2ccc(OCS(C)(=O)=O)c(C)c2)cn1CC	
20.1 µM	> 50 µM	20.1 µM	CCn1c(C(=O)N[C@H](C)C(=O)O)ccc1C(CC)(CC)c1ccc(OCS(=O)(=O)c2ccccc2)c(C)c1	
> 50 µM	27.4 µM	14.1 µM	CCn1c(C(=O)N[C@@H](CO)CCO)ccc1C(CC)(CC)c1ccc(OCS(=O)(=O)c2ccccc2)c(C)c1	
26.6 µM	42 µM	11.3 µM	CCn1c(C(=O)NCCCO)ccc1C(CC)(CC)c1ccc(OCS(=O)(=O)c2ccccc2)c(C)c1	
45.4 µM	28.8 µM	3.56 µM	CCn1c(C(=O)NC2(CO)CC2)ccc1C(CC)(CC)c1ccc(OCS(=O)(=O)c2ccccc2)c(C)c1	
> 50 µM	> 50 µM	> 50 µM	CCn1c(C(=O)N[C@H](C)C(=O)OC)ccc1C(CC)(CC)c1ccc(OCS(=O)(=O)c2ccccc2)c(C)c1	
16.2 µM	24.5 µM	3.65 µM	CCn1c(C(=O)N[C@H](C(=O)O)C(C)C)ccc1C(CC)(CC)c1ccc(OCS(=O)(=O)c2ccccc2)c(C)c1	
5.67 µM	4.9 µM	2.23 µM	CCN(CC)CCNC(=O)c1ccc(C(CC)(CC)c2ccc(OCSc3ccccc3)c(C)c2)n1CC	Activity (MCF7 [4]): 55.65%; Activity (MCF7 [5]): 11.15%; Activity (MCF7 [6]): 31.59%; Activity (MCF7 [7]): 51.65%; Activity (MCF7 [8]): 17.07%; Activity (MCF7 [9]): 30.12%; Activity (MCF7 [10]): 96.21%; Activity (MCF7 [11]): 0.59%; Activity (MCF7 [12]): 2.85%; Activity (MCF7 [13]): 0.35%; Activity (MCF7 [14]): 97.03%; Activity (MCF7 [15]): 0.71%; Activity (MCF7 [16]): 1.78%; Activity (MCF7 [17]): 0.47%; solubility [2]: 25.6 µg/mL (≈ 47.8 µM); half-life [3]: 53.7 min
16.4 µM	29.6 µM	13.4 µM	CCn1c(C(=O)N[C@@H](CO)CCCO)ccc1C(CC)(CC)c1ccc(OCS(=O)(=O)c2ccccc2)c(C)c1	
> 50 µM	31.4 µM	6.81 µM	CCn1c(C(=O)N[C@H](CO)CCCO)ccc1C(CC)(CC)c1ccc(OCS(=O)(=O)c2ccccc2)c(C)c1	
18.3 µM	20.7 µM	9.85 µM	CCn1c(C(=O)NC(C)(C)CO)ccc1C(CC)(CC)c1ccc(OCS(=O)(=O)c2ccccc2)c(C)c1	
> 50 µM	> 50 µM	> 50 µM	CCn1c(C(=O)N[C@H](CCC(=O)O)C(=O)O)ccc1C(CC)(CC)c1ccc(OCS(=O)(=O)c2ccccc2)c(C)c1	
> 50 µM	> 50 µM	6.49 µM	CCn1c(C(=O)N[C@@H](CC(=O)OC)C(=O)OC)ccc1C(CC)(CC)c1ccc(OCS(=O)(=O)c2ccccc2)c(C)c1	
> 50 µM	33.1 µM	30.1 µM	CCn1c(C(=O)NCC(=O)O)ccc1C(CC)(CC)c1ccc(OCS(=O)(=O)c2ccccc2)c(C)c1	

IC50 (BXPC-3)	IC50 (MCF7 [1])	IC50 (PC-3)	Compound	also measured
33.7 µM	14.7 µM	46.7 µM	CCN(CC)CCNC(=O)c1ccc(C(CC)(CC)c2ccc(OCS(C)(=O)=O)c(C)c2)n1CC	
13.2 µM	18.8 µM	10.6 µM	CCn1c(C(=O)N[C@@H](CO)C(C)C)ccc1C(CC)(CC)c1ccc(OCS(=O)(=O)c2ccccc2)c(C)c1	
15.3 µM	10.8 µM	9.52 µM	CCn1c(C(=O)N[C@@H](C)CO)ccc1C(CC)(CC)c1ccc(OCS(=O)(=O)c2ccccc2)c(C)c1	solubility [2]: 35.7 µg/mL (≈ 67.8 µM); half-life [3]: 43.8 min
> 50 µM	> 50 µM	14.4 µM	CCn1c(C(=O)NCCC(=O)O)ccc1C(CC)(CC)c1ccc(OCS(=O)(=O)c2ccccc2)c(C)c1	
> 50 µM	41.2 µM	26.3 µM	CCn1c(C(=O)NC2(C(=O)O)CC2)ccc1C(CC)(CC)c1ccc(OCS(=O)(=O)c2ccccc2)c(C)c1	
> 50 µM	> 50 µM	40.4 µM	CCn1c(C(=O)NCCC(=O)OC)ccc1C(CC)(CC)c1ccc(OCS(=O)(=O)c2ccccc2)c(C)c1	
10 µM	10.6 µM	7.79 µM	CCn1c(C(=O)N[C@H](C)CO)ccc1C(CC)(CC)c1ccc(OCS(=O)(=O)c2ccccc2)c(C)c1	
20 µM	> 50 µM	> 50 µM	CCn1c(C(=O)NCC(=O)OC)ccc1C(CC)(CC)c1ccc(OCS(=O)(=O)c2ccccc2)c(C)c1	
19.9 µM	15.5 µM	17.7 µM	CCn1c(C(=O)NCCO)ccc1C(CC)(CC)c1ccc(OCS(=O)(=O)c2ccccc2)c(C)c1	
17.9 µM	43.7 µM	> 50 µM	CCn1c(C(=O)N[C@@H](C)C(=O)OC)ccc1C(CC)(CC)c1ccc(OCS(=O)(=O)c2ccccc2)c(C)c1	
> 50 µM	> 50 µM	> 50 µM	CCn1c(C(=O)N[C@@H](CC(=O)O)C(=O)O)ccc1C(CC)(CC)c1ccc(OCS(=O)(=O)c2ccccc2)c(C)c1	
6.27 µM	4.68 µM	7.13 µM	CCN(CC)CCNC(=O)c1ccc(C(CC)(CC)c2ccc(OCS(=O)(=O)c3ccccc3)c(C)c2)n1CC	solubility [2]: 117 µg/mL (≈ 207 µM); half-life [3]: 62.4 min
20.8 µM	35.5 µM	16.8 µM	CCn1c(C(=O)N[C@@H](C)C(=O)O)ccc1C(CC)(CC)c1ccc(OCS(=O)(=O)c2ccccc2)c(C)c1	
13.9 µM	44.7 µM	3.07 µM	CCn1c(C(=O)N[C@@H](C(=O)O)C(C)C)ccc1C(CC)(CC)c1ccc(OCS(=O)(=O)c2ccccc2)c(C)c1	
5.37 µM	4.7 µM	2.62 µM	CCN(CC)CCNC(=O)c1cc(C(CC)(CC)c2ccc(OCSc3ccccc3)c(C)c2)cn1CC	Activity (MCF7 [4]): 55.79%; Activity (MCF7 [5]): 11.15%; Activity (MCF7 [6]): 31.75%; Activity (MCF7 [7]): 50.29%; Activity (MCF7 [8]): 17.3%; Activity (MCF7 [9]): 30.97%; Activity (MCF7 [10]): 94.44%; Activity (MCF7 [11]): 1.01%; Activity (MCF7 [12]): 3.65%; Activity (MCF7 [13]): 0.9%; Activity (MCF7 [14]): 97.14%; Activity (MCF7 [15]): 0.58%; Activity (MCF7 [16]): 1.91%; Activity (MCF7 [17]): 0.37%; solubility [2]: 0.6 µg/mL (≈ 1.12 µM); half-life [3]: 71.4 min
> 50 µM	> 50 µM	> 50 µM	CCn1c(C(=O)N[C@@H](CCC(=O)O)C(=O)O)ccc1C(CC)(CC)c1ccc(OCS(=O)(=O)c2ccccc2)c(C)c1	
> 50 µM	> 50 µM	> 50 µM	CCn1c(C(=O)NCCNC(=O)OC(C)(C)C)ccc1C(CC)(CC)c1ccc(OCS(=O)(=O)c2ccccc2)c(C)c1	
